Values after ≈ are worked out from the molar mass of the structure shown.
Tests used:
Staphylococcus aureus [1] = assay: Antimicrobial activity against Staphylococcus aureus MRSA08-12 in peritonitis mouse model assessed as mortality of host at 1.25 mg/kg, iv as single dose relative to control; format: functional
How it was run: (§1)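 Outbred KM mice (20–25 g) infected i.p. with a 90–100% lethal dose (5 × 10^7 CFU/mL) in 0.5 mL brain heart infusion broth with 5% mucin. Single i.v. dose of 1.25–20 mg/kg in 20% DMSO, 0.1 mL. Ten mice per dose; daily monitoring for 14 days; ED50 from cumulative mortality by Bliss's method.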

[2] = Drug recovery in CD1 mouse plasma at 2 uM by equilibrium dialysis; format: ADME, cell-free; details: read-out: Drug recovery
How it was run: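 Pooled CD-1 mouse plasma spiked to 2 µM final, equilibrium dialysis in triplicate against 100 mM PBS pH 7.4, 4 h at 37 °C with rotation; matrix-matched samples acetonitrile-precipitated, LC-MS/MS with internal standards. Unbound = free/total ×100; recovery = (free+total)/pre-dialysis ×100.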

hERG (KCNH2) = hERG (KCNH2) (Homo sapiens, UniProt Q12809); assay: Inhibition of human ERG at 1 uM
Chain of hERG (KCNH2) (Q12809 whole entry): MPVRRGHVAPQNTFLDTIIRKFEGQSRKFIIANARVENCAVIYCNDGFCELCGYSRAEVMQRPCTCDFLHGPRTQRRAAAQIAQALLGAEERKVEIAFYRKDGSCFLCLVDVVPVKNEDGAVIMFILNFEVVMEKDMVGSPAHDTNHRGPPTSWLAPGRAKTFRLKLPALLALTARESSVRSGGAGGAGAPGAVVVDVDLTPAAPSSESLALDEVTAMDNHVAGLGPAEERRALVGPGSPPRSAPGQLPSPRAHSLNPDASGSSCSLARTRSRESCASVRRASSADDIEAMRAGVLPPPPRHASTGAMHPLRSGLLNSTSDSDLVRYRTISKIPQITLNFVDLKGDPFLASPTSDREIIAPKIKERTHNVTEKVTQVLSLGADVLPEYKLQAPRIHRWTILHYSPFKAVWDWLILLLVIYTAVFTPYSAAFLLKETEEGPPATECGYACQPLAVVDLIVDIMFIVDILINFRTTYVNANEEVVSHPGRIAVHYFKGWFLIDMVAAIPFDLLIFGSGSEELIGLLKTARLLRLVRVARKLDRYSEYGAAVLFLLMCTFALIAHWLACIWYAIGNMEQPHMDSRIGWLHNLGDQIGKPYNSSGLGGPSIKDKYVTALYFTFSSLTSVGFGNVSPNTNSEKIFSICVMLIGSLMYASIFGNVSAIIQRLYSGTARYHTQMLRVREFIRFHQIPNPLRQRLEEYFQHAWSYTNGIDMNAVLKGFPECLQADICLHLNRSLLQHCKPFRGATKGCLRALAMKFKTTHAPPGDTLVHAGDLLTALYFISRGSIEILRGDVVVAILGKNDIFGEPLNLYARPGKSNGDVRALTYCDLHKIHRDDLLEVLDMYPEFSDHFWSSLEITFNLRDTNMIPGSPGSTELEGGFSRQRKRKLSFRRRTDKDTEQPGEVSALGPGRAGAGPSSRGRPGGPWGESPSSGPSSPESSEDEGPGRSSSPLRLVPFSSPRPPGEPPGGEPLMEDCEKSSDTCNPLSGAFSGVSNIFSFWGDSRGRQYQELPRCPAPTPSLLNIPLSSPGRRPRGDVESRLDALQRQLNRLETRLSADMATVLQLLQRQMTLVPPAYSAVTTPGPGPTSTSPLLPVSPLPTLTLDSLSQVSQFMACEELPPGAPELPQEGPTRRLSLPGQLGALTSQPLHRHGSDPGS

Mus musculus [3] = assay: Acute toxicity in KM mouse assessed as lung abnormality at 250 mg/kg, iv measured for 14 days by necropsy; format: organism-based; design: dose 250 mg/kg, route intravenous; details: in vivo, 336 h
How it was run: (§2)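 Outbred KM mice (SPF, 20–25 g; nine male, ten female) given a single tail-vein injection of 100 or 250 mg/kg in PBS pH 6.5 with 20% DMSO over about 60 s. Behaviour, weight, coat colour, anal temperature, food and water intake, and urine and stool weight followed for 14 days. On day 14, gross necropsy of skin, lungs, heart, liver, kidneys and spleen.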

Mus musculus [4] = assay: Acute toxicity in KM mouse assessed as heart abnormality at 250 mg/kg, iv measured for 14 days by necropsy; format: organism-based; design: dose 250 mg/kg, route intravenous; details: in vivo, 336 h; how it was run: as §2
Mus musculus [5] = assay: Acute toxicity in KM mouse assessed as liver abnormality at 250 mg/kg, iv measured for 14 days by necropsy; format: organism-based; design: dose 250 mg/kg, route intravenous; details: in vivo, 336 h; how it was run: as §2
Staphylococcus aureus [6] = assay: Antimicrobial activity against methicillin-susceptible Staphylococcus aureus after 24 hrs by broth microdilution method; format: functional
How it was run: (§3)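 Broth microdilution following NCCLS M7-A4; ATCC strains and clinical isolates from a provincial hospital.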

Staphylococcus aureus [7] = assay: Antimicrobial activity against methicillin-resistant Staphylococcus aureus after 24 hrs by broth microdilution method; format: functional
How it was run: (§4)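 Broth microdilution following NCCLS M7-A4, using ATCC strains and clinical isolates from a provincial hospital.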

[8] = test system: Staphylococcus epidermidis; assay: Antimicrobial activity against Staphylococcus epidermidis after 24 hrs by broth microdilution method; format: functional; how it was run: as §3
Staphylococcus aureus [9] = assay: Antimicrobial activity against Staphylococcus aureus WCUH29 after 24 hrs by broth microdilution method; format: functional; details: WCUH29, 24 h; how it was run: as §3
Enterococcus faecium = assay: Antimicrobial activity against Enterococcus faecium X7501 after 24 hrs by broth microdilution method; format: functional; details: X7501, 24 h; how it was run: as §3
Haemophilus influenzae [10] = assay: Antimicrobial activity against Haemophilus influenzae H128 after 24 hrs by broth microdilution method; format: functional; details: H128, 24 h; how it was run: as §3
Haemophilus influenzae [11] = assay: Antimicrobial activity against AcrA-deficient Haemophilus influenzae H128 after 24 hrs by broth microdilution method; format: functional; details: H128, 24 h; how it was run: as §3
Moraxella catarrhalis = assay: Antimicrobial activity against Moraxella catarrhalis 1502 after 24 hrs by broth microdilution method; format: functional; details: Moraxella catarrhalis, 1502, 24 h; how it was run: as §3
Streptococcus pneumoniae [12] = assay: Antimicrobial activity against Streptococcus pneumoniae 1629 after 24 hrs by broth microdilution method; format: functional; details: Streptococcus pneumoniae, 1629, 24 h; how it was run: as §3
Streptococcus pneumoniae [13] = assay: Antimicrobial activity against Streptococcus pneumoniae N1387 after 24 hrs by broth microdilution method; format: functional; details: N1387, 24 h; how it was run: as §3
Staphylococcus aureus [14] = assay: Antimicrobial activity against Staphylococcus aureus ATCC 29213 after 24 hrs by broth microdilution method; format: functional; details: ATCC 29213, 24 h; how it was run: as §3
Staphylococcus aureus [15] = assay: Antimicrobial activity against Staphylococcus aureus isolate A53 after 24 hrs by broth microdilution method; format: functional; details: isolate A53, 24 h; how it was run: as §4
Staphylococcus aureus [16] = assay: Antimicrobial activity against Staphylococcus aureus isolate Ealing 23 after 24 hrs by broth microdilution method; format: functional; details: isolate Ealing 23, 24 h; how it was run: as §4
Staphylococcus aureus [17] = assay: Antimicrobial activity against Staphylococcus aureus isolate Ealing 32 after 24 hrs by broth microdilution method; format: functional; details: isolate Ealing 32, 24 h; how it was run: as §3
Staphylococcus aureus [18] = assay: Antimicrobial activity against Staphylococcus aureus isolate RN4220 pmz1 after 24 hrs by broth microdilution method; format: functional; details: isolate RN4220 pmz1, 24 h; how it was run: as §4
Staphylococcus aureus [19] = assay: Antimicrobial activity against Staphylococcus aureus isolate Smith ATCC 13709 after 24 hrs by broth microdilution method; format: functional; details: isolate Smith ATCC 13709, 24 h; how it was run: as §4
Staphylococcus aureus [20] = assay: Antimicrobial activity against Staphylococcus aureus isolate SWEETING after 24 hrs by broth microdilution method; format: functional; how it was run: as §4
Staphylococcus aureus [21] = assay: Antimicrobial activity against Staphylococcus aureus isolate CL 1033 after 24 hrs by broth microdilution method; format: functional; details: isolate CL 1033, 24 h; how it was run: as §3
Staphylococcus aureus [22] = assay: Antimicrobial activity against Staphylococcus aureus isolate MN 1255 after 24 hrs by broth microdilution method; format: functional; details: isolate MN 1255, 24 h; how it was run: as §3
Staphylococcus aureus [23] = assay: Antimicrobial activity against Staphylococcus aureus isolate OGA833 after 24 hrs by broth microdilution method; format: functional; details: isolate OGA833, 24 h; how it was run: as §3
Staphylococcus aureus [24] = assay: Antimicrobial activity against Staphylococcus aureus isolate PAV 5 after 24 hrs by broth microdilution method; format: functional; details: isolate PAV 5, 24 h; how it was run: as §3
Staphylococcus aureus [25] = assay: Antimicrobial activity against Staphylococcus aureus isolate RN1030 after 24 hrs by broth microdilution method; format: functional; details: isolate RN1030, 24 h; how it was run: as §4
Staphylococcus aureus [26] = assay: Antimicrobial activity against Staphylococcus aureus isolate 306 after 24 hrs by broth microdilution method; format: functional; details: isolate 306, 24 h; how it was run: as §3
Staphylococcus aureus [27] = assay: Antimicrobial activity against Staphylococcus aureus isolate 68/8684 after 24 hrs by broth microdilution method; format: functional; details: isolate 68/8684, 24 h; how it was run: as §3
Staphylococcus aureus [28] = assay: Antimicrobial activity against Staphylococcus aureus isolate 934324 after 24 hrs by broth microdilution method; format: functional; details: isolate 934324, 24 h; how it was run: as §3
Staphylococcus aureus [29] = assay: Antimicrobial activity against Staphylococcus aureus isolate 934334 after 24 hrs by broth microdilution method; format: functional; details: isolate 934334, 24 h; how it was run: as §3
Staphylococcus aureus [30] = assay: Antimicrobial activity against Staphylococcus aureus isolate 934335 after 24 hrs by broth microdilution method; format: functional; details: isolate 934335, 24 h; how it was run: as §3
[31] = Half life in Sprague-Dawley rat at 5 mg/kg, iv; format: ADME, organism-based; design: dose 5 mg/kg, route intravenous; details: in vivo
[32] = AUC (0 to t) in Sprague-Dawley rat at 5 mg/kg, iv; format: ADME, organism-based; design: dose 5 mg/kg, route intravenous; details: plasma
[33] = Clearance in Sprague-Dawley rat at 5 mg/kg, iv; format: ADME, organism-based; design: dose 5 mg/kg, route intravenous; details: in vivo
[34] = Half life in Sprague-Dawley rat at 25 mg/kg, po; format: ADME, organism-based; design: dose 25 mg/kg, route oral; details: in vivo
[35] = AUC (0 to infinity) in Sprague-Dawley rat at 25 mg/kg, po; format: ADME, organism-based; design: dose 25 mg/kg, route oral, time infinity; details: plasma
[36] = Mean residence time (0 to t) in Sprague-Dawley rat at 25 mg/kg, po; format: ADME, organism-based; design: dose 25 mg/kg, route oral; details: in vivo
[37] = Solubility of the compound in artificial gastric juice measured every 2 hrs for 12 hrs by HPLC analysis; format: ADME; details: simulated gi fluid
[38] = Stability of the compound in artificial gastric juice measured every 2 hrs for 12 hrs by HPLC analysis; format: ADME; details: simulated gi fluid
Staphylococcus aureus [39] = assay: Antimicrobial activity against Staphylococcus aureus MRSA08-12 in peritonitis mouse model assessed as mortality of host at 20 mg/kg, iv as single dose relative to control; format: functional; how it was run: as §1

## CCCC[C@H](CN(O)C=O)C(=O)N1CC=C[C@H]1C(=O)Nc1ccc(F)c[n+]1[O-]
Staphylococcus aureus [1]
  mortality at 1.25 mg/kg: 100%
[2]
  recovery at 2 µM: 91.2%
hERG (KCNH2)
  inhibition at 1 µM: 4.55%
Mus musculus [3]
  Activity: Non-toxic
Mus musculus [4]
  Activity: Non-toxic
Mus musculus [5]
  Activity: Non-toxic
Staphylococcus aureus [6]
  MIC: 1 µg/mL (≈ 2.54 µM)
Staphylococcus aureus [7]
  MIC: 0.5 µg/mL (≈ 1.27 µM)
[8]
  MIC: 1 µg/mL (≈ 2.54 µM)
Staphylococcus aureus [9]
  MIC: 0.125 µg/mL (≈ 0.317 µM)
Enterococcus faecium
  MIC: 2 µg/mL (≈ 5.07 µM)
Haemophilus influenzae [10]
  MIC: 2 µg/mL (≈ 5.07 µM)
Haemophilus influenzae [11]
  MIC: ≤ 0.06 µg/mL
Moraxella catarrhalis
  MIC: ≤ 0.06 µg/mL
Streptococcus pneumoniae [12]
  MIC: 1 µg/mL (≈ 2.54 µM)
Streptococcus pneumoniae [13]
  MIC: 0.5 µg/mL (≈ 1.27 µM)
Staphylococcus aureus [14]
  MIC: 1 µg/mL (≈ 2.54 µM)
Staphylococcus aureus [15]
  MIC: 0.5 µg/mL (≈ 1.27 µM)
Staphylococcus aureus [16]
  MIC: 0.5 µg/mL (≈ 1.27 µM)
Staphylococcus aureus [17]
  MIC: 0.25 µg/mL (≈ 0.634 µM)
Staphylococcus aureus [18]
  MIC: 0.5 µg/mL (≈ 1.27 µM)
Staphylococcus aureus [19]
  MIC: 0.25 µg/mL (≈ 0.634 µM)
Staphylococcus aureus [20]
  MIC: 0.125 µg/mL (≈ 0.317 µM)
Staphylococcus aureus [21]
  MIC: 1 µg/mL (≈ 2.54 µM)
Staphylococcus aureus [22]
  MIC: 0.25 µg/mL (≈ 0.634 µM)
Staphylococcus aureus [23]
  MIC: 0.5 µg/mL (≈ 1.27 µM)
Staphylococcus aureus [24]
  MIC: 1 µg/mL (≈ 2.54 µM)
Staphylococcus aureus [25]
  MIC: 0.5 µg/mL (≈ 1.27 µM)
Staphylococcus aureus [26]
  MIC: 2 µg/mL (≈ 5.07 µM)
Staphylococcus aureus [27]
  MIC: > 16 µg/mL
Staphylococcus aureus [28]
  MIC: 1 µg/mL (≈ 2.54 µM)
Staphylococcus aureus [29]
  MIC: 1 µg/mL (≈ 2.54 µM)
Staphylococcus aureus [30]
  MIC: 0.25 µg/mL (≈ 0.634 µM)
[31]
  half-life: 1.17 h
[32]
  AUC(0-t): 1950 ng·h/mL
[33]
  clearance: 46.8 mL/min/kg
[34]
  half-life: 1.82 h
[35]
  AUC(0-inf): 3390 ng·h/mL
[36]
  MRT last: 2.34 h
[37]
  solubility: soluble
[38]
  Stability: Stable
Staphylococcus aureus [39]
  mortality at 20 mg/kg: 10%
